Results taken from ChEMBL document CHEMBL1153493, “The marine natural-derived inhibitors of glycogen synthase kinase-3beta phenylmethylene hydantoins: In vitro and in vivo activities and pharmacophore modeling” (Bioorg Med Chem, 2009).

target: Glycogen synthase kinase-3 beta (Homo sapiens, UniProt P49841); assay: Inhibition of recombinant GSK3-beta by ELISA
Sequence (P49841 whole entry): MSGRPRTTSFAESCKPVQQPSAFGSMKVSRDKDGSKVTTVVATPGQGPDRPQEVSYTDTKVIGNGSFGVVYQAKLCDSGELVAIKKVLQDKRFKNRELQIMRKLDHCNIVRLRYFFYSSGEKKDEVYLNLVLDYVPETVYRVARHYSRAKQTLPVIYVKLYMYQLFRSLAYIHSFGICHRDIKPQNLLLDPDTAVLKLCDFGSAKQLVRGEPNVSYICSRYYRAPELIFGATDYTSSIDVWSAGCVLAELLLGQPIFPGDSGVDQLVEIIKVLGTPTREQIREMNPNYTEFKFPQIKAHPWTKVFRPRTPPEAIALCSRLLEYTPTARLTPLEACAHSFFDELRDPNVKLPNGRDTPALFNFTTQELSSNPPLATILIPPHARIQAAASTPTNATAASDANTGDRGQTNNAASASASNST

Point of comparison: O=C1NC(=O)/C(=C/c2ccc(O)cc2)N1 [4-HYDROXYPHENYLMETHYLENE HYDANTOIN], IC50 13.7 µM. Against it:
- CCN(CC)c1ccc(/C=C2\NC(=O)NC2=O)cc1 — 3.3-fold lower, 4.2 µM
- O=C1NC(=O)/C(=C/c2ccc(-c3cccs3)cc2)N1 — within 1.5-fold, 13.5 µM
- O=C1NC(=O)/C(=C/c2ccc(Cl)cc2)N1 — within 1.5-fold, 18.2 µM
- O[C@]12C=C(c3nccc4c3[nH]c3ccccc34)[C@@H]3CCN(CCCC/C=C\CC1)C[C@@]31C[C@@H]3/C=C\CCCCN3[C@H]12 [MANZAMINE A] — within 1.5-fold, 12.3 µM
- CSc1ccc(/C=C2\NC(=O)NC2=O)cc1 — 2-fold lower, 6.9 µM
- CCSc1ccc(/C=C2\NC(=O)NC2=O)cc1 — 1.8-fold lower, 7.8 µM
- O=C1NC(=O)/C(=C/c2ccc(-c3ccsc3)cc2)N1 — 2.1-fold lower, 6.4 µM

test system: Rattus norvegicus; assay: Antihyperglycemic activity in ip dosed Sprague-Dawley rat assessed as increase liver glycogen; format: functional, organism-based
Procedure, shortened: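 Female Sprague Dawley rats, six weeks old, about 200 g. Food and water removed 6 h before a single ip injection of 5, 15 or 25 mg/kg as the sodium salt in PBS pH 7.2, 0.5 mL/rat. PBS vehicle control, n=3 per group. Liver homogenized in 5% TCA, glycogen precipitated with ethanol, measured with anthrone at 620 nm. Mean ± SEM.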

For CCN(CC)c1ccc(/C=C2\NC(=O)NC2=O)cc1, the Activity was “Dose-dependent effect”.
